Source: PubChem BioAssay (several laboratories)
PfHsp90 set2: reduces growth (ATP signal) of yeast expressing P. falciparum Hsp90. S. cerevisiae expressing PfHsp90, BacTiter-Glo ATP, 48 h; yeast lacking PDR1 and PDR3 efflux regulators. inhibition, % at 9.4 µM. 0.32% of 310,000 active. AID 504621;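 active = every replicate shows inhibition above about 80%, whatever the replicate mean, limit read from the data; inconclusive = mean inhibition reaches the set limit but some replicate falls short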;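 also: 0% = DMSO neutral controls and 100% = 20 µM radicicol positive controls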
PAX8 inh HTS: PAX8 transcriptional activity inhibition | inhibition, % at 12.6 µM | 1.2% of 360,000 active | RMG-I TPO-luciferase reporter, SteadyGlo, 24 h | AID 652154;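 active = mean replicate inhibition at least 60% with every replicate also reaching 60%; inconclusive = only one of the two criteria is met; inactive = mean below 60% and not all replicates reaching 60%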;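 also: luciferase light reporting Pax8 driven TPO promoter activity; plate controls were median of neutral control wells for no effect and mitoxantrone controls for full effect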
N-glyco inh: blocks N-linked glycosylation in D54 reporter cells; reporter increase, % at 12.5 µM; AID 588692; 0.23% of 360,000 active; D54 ERlucT glycosylation luciferase reporter, 24 h; percent of 100 nM tunicamycin response;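 active = mean luciferase reporter signal, scaled so untreated is 0 and the glycosylation-blocking control 100, at or above a set limit in every replicate; inconclusive = mean reaches the limit but not every replicate does; inactive = mean below the limit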;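 also: luciferase carries N-glycosylation sites so blocking glycosylation raises the light; 0% = median of neutral control wells and 100% = median of 100 nM tunicamycin wells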
Rtt109 Vps75: C. albicans Rtt109 histone acetyltransferase inhibition. Q5AAJ8. AID 540336. 0.16% of 330,000 active. inhibition, % at 34.9 µM. purified Rtt109/Vps75, ThioGlo CoA-SH fluorescence, 4 h;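 active = inhibition of at least 50% in every replicate; inconclusive = best replicate reaches 50% inhibition but some replicates fall short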
Target sequence (Q5AAJ8 whole entry, looked up): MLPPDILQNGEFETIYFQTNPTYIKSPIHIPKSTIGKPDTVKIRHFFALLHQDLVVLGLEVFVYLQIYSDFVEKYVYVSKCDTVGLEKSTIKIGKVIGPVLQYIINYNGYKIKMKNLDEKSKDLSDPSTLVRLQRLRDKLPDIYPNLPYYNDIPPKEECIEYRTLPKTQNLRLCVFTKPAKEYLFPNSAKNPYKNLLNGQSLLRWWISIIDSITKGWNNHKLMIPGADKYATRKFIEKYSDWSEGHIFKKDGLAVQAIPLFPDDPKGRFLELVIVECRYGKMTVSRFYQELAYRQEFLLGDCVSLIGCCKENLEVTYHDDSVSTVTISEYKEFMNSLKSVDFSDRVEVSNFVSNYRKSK
Arrestin-AP2 inh: blocks beta-arrestin peptide binding to AP2 adaptin. FITC-arrestin peptide / GST-AP2 beads, flow cytometry; AP2 beta2 appendage carries R879A mutation. inhibition, % at 10 µM. 0.31% of 340,000 active;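 active = inhibition above a set limit, near 3 SD of compounds lacking own fluorescence, cut at about 54% in these data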;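 also: plate controls were DMSO wells for no effect and 5 µM unlabelled arrestin peptide for full effect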
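System: GST-AP2 R879A bound to glutathione beads, E. coli-expressed. Also added: 50 nM FITC-arrestin peptide. Schedule: compound with beads 12 min RT, then probe 1 h RT. Signal: bead flow cytometry, FITC channel. Read-out basis: percent response.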
HIV Env fusion: inhibitors of HIV Env-mediated cell fusion | HeLa-JRFL Env/CEM21 cell fusion, luciferase | inhibition, % at 12.3 µM | 1.1% of 360,000 active;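 active = mean replicate inhibition score of at least 50 and every replicate individually at or above 50; inconclusive = only one of the two criteria met; inactive = mean below 50 and not all replicates reaching 50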;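 also: 0% = plate neutral controls and 100% = maraviroc near 300 nM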
* = called active by the depositor; ? = inconclusive; nt = no result given; ! = not confirmed by another sample; [ ] = remark or other dose. In the library only some 2.3% were active in any assay of this set; here they are far more common.

SMILES	PfHsp90 set2	PAX8 inh HTS	N-glyco inh	Rtt109 Vps75	Arrestin-AP2 inh	HIV Env fusion
C[C@@H]1CCCCO[C@H](CN(C)S(=O)(=O)c2cn(C)cn2)[C@H](C)CN([C@@H](C)CO)C(=O)c2cc(NC(=O)Nc3ccc(F)cc3)ccc2O1	nt	-11	nt	nt	nt	-9[16.7 µM]
Cn1nnnc1Sc1ncnc2scc(-c3ccccc3Cl)c12	nt	91*	-4	-5	0	39
O=C(Cc1ccncc1)NCC[C@H]1CC[C@@H](NC(=O)Nc2ccc(F)cc2)[C@@H](CO)O1	nt	5	nt	nt	nt	3[16.7 µM]
COc1ccc(CN(C)C[C@@H]2OCCCC[C@H](C)Oc3ccc(NC(=O)Nc4cccc5ccccc45)cc3C(=O)N([C@H](C)CO)C[C@H]2C)cc1	nt	80*	nt	nt	nt	32[16.7 µM]
C[C@H](CO)N1C[C@H](C)[C@H](CN(C)C(=O)NC2CCCCC2)Oc2c(NC(=O)c3ccncc3)cccc2C1=O	nt	8	nt	nt	nt	10[16.7 µM]
COc1ccc(CN(C)C[C@@H]2Oc3c(NC(=O)C4CCCCC4)cccc3C(=O)N([C@H](C)CO)C[C@@H]2C)cc1	nt	16	nt	nt	nt	-16[16.7 µM]
C[C@@H]1CN([C@H](C)CO)C(=O)c2cc(NC(=O)CCN3CCOCC3)ccc2O[C@H]1CN(C)Cc1ccc(C(F)(F)F)cc1	nt	-1	nt	nt	nt	6[16.7 µM]
C[C@@H]1CN([C@H](C)CO)C(=O)c2c(c3ccccc3n2C)-c2ccccc2CO[C@@H]1CN(C)C(=O)Cc1ccccc1	nt	24	nt	nt	nt	9[16.7 µM]
CCCCCCOc1ccc(OC(=O)c2ccncc2)cc1	5	-94	0	-4	-8	70*
COc1ccccc1Nc1c2ccccc2nc2ccccc12	23	15	3	-2	0	57*
O=C(NCC1CCCO1)C(=O)NCC(c1ccco1)N1CCN(c2ccccc2)CC1 (stereo not drawn)	-13	151*	-1	-1	5	nt
C[C@@H]1CN([C@@H](C)CO)C(=O)Cc2cc(NS(=O)(=O)c3ccccc3)ccc2O[C@H]1CN(C)Cc1ccc(Cl)c(Cl)c1	nt	114*	nt	nt	nt	88*[16.7 µM]
CCC(=O)N[C@H]1CC[C@H](CCn2cc(CN(C)C)nn2)O[C@H]1CO	nt	-14	nt	nt	nt	4[16.7 µM]
CCCCC[n+]1cccc2c3ccccc3ccc21	-10	56	4	-84	5	97*
Oc1c(C(Nc2nccs2)c2ccc(C(F)(F)F)cc2)ccc2cccnc12 (stereo not drawn)	102*	85*	-11	-2	13	-73
CC[N+]1(C)CCC(O)(c2ccc(OC)cc2)C(C(=O)c2ccc(OC)cc2)C1 (stereo not drawn)	9	76*	-4	1	16	24
C[C@@H]1CN([C@@H](C)CO)C(=O)c2c(c3ccccc3n2C)-c2ccccc2CO[C@@H]1CN(C)Cc1cccnc1	nt	2	nt	nt	nt	-7[16.7 µM]
Cc1ccc(S(=O)(=O)Nc2ccc3c(c2)CC(=O)N([C@@H](C)CO)C[C@H](C)[C@@H](CN(C)C(=O)NC2CCCCC2)O3)cc1	nt	-3	nt	nt	nt	nt
Cc1noc(C)c1NC(=O)N(C)C[C@H]1OCCCC[C@H](C)Oc2ccc(NC(=O)c3ccccc3)cc2C(=O)N([C@@H](C)CO)C[C@@H]1C	nt	-3	nt	nt	nt	26[16.7 µM]
C[C@@H](C(=O)NCc1ccc(S(C)(=O)=O)cc1)[C@H]1C[C@]1(C)[C@H](NC(=O)OCc1ccccc1)c1ccccc1	nt	9	nt	nt	nt	55*
CO[C@@H]1CN(C)C(=O)c2ccc(NC(=O)c3cnccn3)cc2OC[C@@H](C)N(C(=O)C2CC2)C[C@@H]1C	nt	-10	nt	nt	nt	nt
Cc1noc(C)c1S(=O)(=O)Nc1ccc2c(c1)C(=O)N([C@@H](C)CO)C[C@@H](C)[C@@H](CN(C)C(=O)Nc1ccc(C(F)(F)F)cc1)OCCCC[C@@H](C)O2	nt	26	nt	nt	nt	13[16.7 µM]
C[C@H](NC(=O)C[C@@H]1C[C@H]2c3cc(NC(=O)Nc4ccc(C(F)(F)F)cc4)ccc3O[C@H]2[C@H](CO)O1)c1ccccc1	nt	18	nt	nt	nt	-19[16.7 µM]
O=C(Nc1cccc(F)c1)N1CCCCN2[C@H](CO)[C@@H](c3ccc(C#Cc4ccccc4)cc3)[C@H]2C1	nt	116*	nt	nt	nt	nt
C[C@@H]1CN([C@@H](C)CO)C(=O)c2cc(C3=CCCC3)cnc2O[C@@H]1CN(C)C(=O)c1cccnc1	nt	-7	nt	nt	nt	-20[16.7 µM]
SMILES	PfHsp90 set2	PAX8 inh HTS	N-glyco inh	Rtt109 Vps75	Arrestin-AP2 inh	HIV Env fusion
C[C@H](O)[C@@H]1C(=O)N2CCc3c([nH]c4cccc(-c5ccccc5)c34)[C@@H]2C[C@@H]1N(C)C(=O)OCc1ccccc1	nt	31	nt	nt	nt	71*
C[C@H](CO)N1C[C@H](C)[C@H](CN(C)C(=O)Nc2ccc(C(F)(F)F)cc2)Oc2c(NS(=O)(=O)c3ccccc3)cccc2C1=O	nt	-28	nt	nt	nt	-23[16.7 µM]
CN(C)S(=O)(=O)c1cccc(NC(=O)CSc2nc3c(cc2C#N)C(=O)CC(C)(C)C3)c1	7	?	1	?	12	70*
Cc1ccc(NC(=O)c2cccc(S(=O)(=O)N3CCN(c4ccccc4)CC3)c2)nc1	7	27	-4	3	-1	57*
Cc1cc(OCCCn2cnc3ccccc3c2=O)ccc1[N+](=O)[O-]	-2	88*	1	3	11	nt
O=C(NCCC1CCCCN1S(=O)(=O)c1ccccc1)C(=O)NCc1cccnc1 (stereo not drawn)	9	27	-1	0	-6	10
Cc1cc(C)n(-c2ccc(C(=O)Nc3cccc(S(=O)(=O)N(C)C)c3)cc2)n1	4	5	1	1	12	27
C[C@@H]1CCCCO[C@@H](CN(C)Cc2ccc(Cl)c(Cl)c2)[C@@H](C)CN([C@@H](C)CO)C(=O)c2cc(NC(=O)Nc3ccccc3)ccc2O1	nt	81*	nt	nt	nt	13[16.7 µM]
Cc1[nH]c2ccccc2c1SCC(=O)N1CCCc2ccccc21	-12	27	-2	8	6	69*
O=C(c1ccccn1)N1CC2(C1)[C@@H](c1ccccc1)[C@@H](CO)N2C(=O)CC1CC1	nt	1	nt	nt	nt	nt
CCN1C(=O)/C(=C/N2CCc3ccccc32)SC1=S	11	nt	0	-2	70*	nt
O=C(C=Cc1ccccn1)c1ccccc1O	114*	-13	24	1	-1	-2
COc1ccc(NC(=O)N[C@@H]2CC[C@H](CCNC(=O)Cc3ccncc3)O[C@H]2CO)cc1	nt	-3	nt	nt	nt	-2[16.7 µM]
CC(C)(C)S(=O)N1Cc2cc(C(=O)NCCCN3CCOCC3)nc(-c3cccc(C#CCC4CCCC4)c3)c2[C@@H]1CCO (stereo partly drawn)	nt	82*	nt	nt	nt	22[16.7 µM]
Cc1nn(C(C)(C)C)c(C)c1/C=N/OC(=O)Nc1ccc(Cl)c(Cl)c1	23	1	-4	-1	-7	65*
